≈ marks a conversion by molar mass, not a printed value.
What was measured:
Assay type in all cases: functional
Staphylococcus hominis [1] = test: Antimicrobial activity against methicillin-resistant coagulase-negative Staphylococcus hominis assessed as resistant isolates after 24 hrs by broth microdilution method
Mammaliicoccus sciuri [2] = test: Antimicrobial activity against methicillin-susceptible coagulase-negative Staphylococcus sciuri assessed as resistant isolates after 24 hrs by broth microdilution method
[3] = system: Staphylococcus epidermidis; test: Antimicrobial activity against methicillin-susceptible coagulase-negative Staphylococcus epidermidis after 24 hrs by broth microdilution method
Outline: (§1)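 Clinical isolates came from blood, body fluids, genital secretions, pus or sputum, identified conventionally or by Vitek. MICs were run by CLSI M7-A6 broth microdilution in Mueller-Hinton broth with 5 × 10^5 CFU/ml inoculum. Agents were twofold serially diluted, starting from 10% DMSO. Drug-free and uninoculated controls were included. Plates were incubated aerobically at 37°C for 24 h; MIC is the lowest concentration giving no visible growth.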

Staphylococcus simulans [4] = test: Antimicrobial activity against methicillin-susceptible coagulase-negative Staphylococcus simulans assessed as resistant isolates after 24 hrs by broth microdilution method
[5] = system: Staphylococcus haemolyticus; test: Bactericidal activity against methicillin-susceptible coagulase-negative Staphylococcus haemolyticus after 24 hrs by plate counting method; conditions: for MBC: Staphylococcus haemolyticus, 24 h
Outline: (§2)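 Clinical staphylococcal isolates from patient body fluids, blood, genital secretions, pus or sputum; species by conventional methods or Vitek. Twofold dilutions in Mueller-Hinton broth, inoculum 5 × 10^5 CFU/ml, 37°C aerobic 24 h (CLSI M7-A6 microdilution). About 100 μl from each well without visible growth spread on MHA; 37°C 24 h. MBC = lowest concentration giving no growth on agar.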

[6] = system: Staphylococcus haemolyticus; test: Bactericidal activity against methicillin-resistant coagulase-negative Staphylococcus haemolyticus after 24 hrs by plate counting method; conditions: for MBC: Staphylococcus haemolyticus, 24 h
Staphylococcus simulans [7] = test: Antimicrobial activity against methicillin-susceptible coagulase-negative Staphylococcus simulans after 24 hrs by broth microdilution method; outline: as §1
[8] = system: Staphylococcus epidermidis; test: Antimicrobial activity against methicillin-resistant coagulase-negative Staphylococcus epidermidis assessed as resistant isolates after 24 hrs by broth microdilution method
[9] = system: Staphylococcus epidermidis; test: Antimicrobial activity against methicillin-susceptible coagulase-negative Staphylococcus epidermidis assessed as susceptible isolates after 24 hrs by broth microdilution method
[10] = system: Staphylococcus epidermidis; test: Antimicrobial activity against methicillin-resistant coagulase-negative Staphylococcus epidermidis after 24 hrs by broth microdilution method; outline: as §1
Mammaliicoccus sciuri [11] = test: Bactericidal activity against methicillin-susceptible coagulase-negative Staphylococcus sciuri after 24 hrs by plate counting method; conditions: for MBC: Mammaliicoccus sciuri, 24 h; outline: as §2
[12] = system: Staphylococcus haemolyticus; test: Antimicrobial activity against methicillin-susceptible coagulase-negative Staphylococcus haemolyticus after 24 hrs by broth microdilution method; outline: as §1
Staphylococcus simulans [13] = test: Antimicrobial activity against methicillin-resistant coagulase-negative Staphylococcus simulans assessed as susceptible isolates after 24 hrs by broth microdilution method
Staphylococcus hominis [14] = test: Antimicrobial activity against methicillin-resistant coagulase-negative Staphylococcus hominis assessed as susceptible isolates after 24 hrs by broth microdilution method
Staphylococcus aureus [15] = test: Antimicrobial activity against methicillin-susceptible Staphylococcus aureus assessed as resistant isolates after 24 hrs by broth microdilution method
Staphylococcus hominis [16] = test: Antimicrobial activity against methicillin-susceptible coagulase-negative Staphylococcus hominis assessed as susceptible isolates after 24 hrs by broth microdilution method
Staphylococcus simulans [17] = test: Antimicrobial activity against methicillin-resistant coagulase-negative Staphylococcus simulans assessed as resistant isolates after 24 hrs by broth microdilution method
[18] = system: Staphylococcus haemolyticus; test: Antimicrobial activity against methicillin-resistant coagulase-negative Staphylococcus haemolyticus assessed as resistant isolates after 24 hrs by broth microdilution method
Staphylococcus hominis [19] = test: Antimicrobial activity against methicillin-susceptible coagulase-negative Staphylococcus hominis assessed as intermediate resistant isolates after 24 hrs by broth microdilution method; conditions: pooled result: one value given for 5 cell lines, strains, targets or settings
[20] = system: Staphylococcus haemolyticus; test: Antimicrobial activity against methicillin-resistant coagulase-negative Staphylococcus haemolyticus assessed as intermediate resistant isolates after 24 hrs by broth microdilution method
[21] = system: Staphylococcus epidermidis; test: Antimicrobial activity against methicillin-resistant coagulase-negative Staphylococcus epidermidis assessed as intermediate resistant isolates after 24 hrs by broth microdilution method
Staphylococcus aureus [22] = test: Antimicrobial activity against methicillin-susceptible Staphylococcus aureus after 24 hrs by broth microdilution method; outline: as §1
Mammaliicoccus sciuri [23] = test: Antimicrobial activity against methicillin-resistant coagulase-negative Staphylococcus sciuri assessed as intermediate resistant isolates after 24 hrs by broth microdilution method
Staphylococcus simulans [24] = test: Antimicrobial activity against methicillin-resistant coagulase-negative Staphylococcus simulans after 24 hrs by broth microdilution method; outline: as §1
Mammaliicoccus sciuri [25] = test: Antimicrobial activity against methicillin-susceptible coagulase-negative Staphylococcus sciuri assessed as susceptible isolates after 24 hrs by broth microdilution method
Outline: (§3)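 Clinical isolates from blood, body fluids, pus, sputum or genital secretions, identified conventionally or by Vitek, were tested alongside ATCC 29213 and ATCC 12228 controls. CLSI M7-A6 broth microdilution in Mueller-Hinton broth used twofold dilutions from a 10% DMSO solution and 5 × 10^5 CFU/ml inoculum. Drug-free and uninoculated wells served as controls; incubation was aerobic at 37°C for 24 h. MIC was the lowest concentration with no visible growth.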

Staphylococcus aureus [26] = test: Antimicrobial activity against methicillin-susceptible Staphylococcus aureus assessed as intermediate resistant isolates after 24 hrs by broth microdilution method
[27] = system: Staphylococcus haemolyticus; test: Antimicrobial activity against methicillin-susceptible coagulase-negative Staphylococcus haemolyticus assessed as resistant isolates after 24 hrs by broth microdilution method
Staphylococcus hominis [28] = test: Antimicrobial activity against methicillin-resistant coagulase-negative Staphylococcus hominis assessed as intermediate resistant isolates after 24 hrs by broth microdilution method
[29] = system: Staphylococcus epidermidis; test: Bactericidal activity against methicillin-susceptible coagulase-negative Staphylococcus epidermidis after 24 hrs by plate counting method; conditions: for MBC: Staphylococcus epidermidis, 24 h; outline: as §2
Staphylococcus aureus [30] = test: Antimicrobial activity against methicillin-resistant Staphylococcus aureus assessed as intermediate resistant isolates after 24 hrs by broth microdilution method
Staphylococcus hominis [31] = test: Bactericidal activity against methicillin-susceptible coagulase-negative Staphylococcus hominis after 24 hrs by plate counting method; conditions: for MBC: Staphylococcus hominis, 24 h; outline: as §2
Staphylococcus simulans [32] = test: Antimicrobial activity against methicillin-susceptible coagulase-negative Staphylococcus simulans assessed as susceptible isolates after 24 hrs by broth microdilution method; outline: as §3
Mammaliicoccus sciuri [33] = test: Antimicrobial activity against methicillin-resistant coagulase-negative Staphylococcus sciuri after 24 hrs by broth microdilution method; outline: as §1
Staphylococcus hominis [34] = test: Antimicrobial activity against methicillin-susceptible coagulase-negative Staphylococcus hominis after 24 hrs by broth microdilution method; outline: as §1
[35] = system: Staphylococcus haemolyticus; test: Antimicrobial activity against methicillin-resistant coagulase-negative Staphylococcus haemolyticus assessed as susceptible isolates after 24 hrs by broth microdilution method
Staphylococcus simulans [36] = test: Antimicrobial activity against methicillin-resistant coagulase-negative Staphylococcus simulans assessed as intermediate resistant isolates after 24 hrs by broth microdilution method

`C[C@H]1COc2c(N3CCN(C)CC3)c(F)cc3c(=O)c(C(=O)O)cn1c23.C[C@H]1COc2c(N3CCN(C)CC3)c(F)cc3c(=O)c(C(=O)O)cn1c23.O` [LEVOFLOXACIN] gave an Activity (Staphylococcus hominis [1]) of 59%, an Activity (Mammaliicoccus sciuri [2]) of 4% and an MIC [3] of 0.25 µg/mL. The MIC50 [3] was 0.25 µg/mL, the MIC90 [3] was 0.5 µg/mL and the Activity (Staphylococcus simulans [4]) was 4%. For the same compound, the MBC50 [5] was 1 µg/mL, the MBC90 [5] was 4 µg/mL and the MBC [5] was 0.5 µg/mL. For the same compound, the MBC50 [6] was 4 µg/mL, the MBC90 [6] was 16 µg/mL and the MBC [6] was 0.5 µg/mL. For the same compound, the MIC (Staphylococcus simulans [7]) was 0.25 µg/mL, the MIC50 (Staphylococcus simulans [7]) was 0.25 µg/mL and the MIC90 (Staphylococcus simulans [7]) was 0.5 µg/mL. For the same compound, the Activity [8] was 59%, the Activity [9] was 96% and the MIC [10] was 0.25 µg/mL. It also gave an MIC50 [10] of 0.25 µg/mL, an MIC90 [10] of 4 µg/mL and an MBC50 (Mammaliicoccus sciuri [11]) of 1 µg/mL. For the same compound, the MBC90 (Mammaliicoccus sciuri [11]) was 4 µg/mL, the MBC (Mammaliicoccus sciuri [11]) was 0.5 µg/mL and the MIC [12] was 0.25 µg/mL. It also gave an MIC50 [12] of 0.25 µg/mL, an MIC90 [12] of 0.5 µg/mL and an Activity (Staphylococcus simulans [13]) of 15%. For the same compound, the Activity (Staphylococcus hominis [14]) was 26%, the Activity (Staphylococcus aureus [15]) was 15% and the Activity (Staphylococcus hominis [16]) was 96%. For the same compound, the Activity (Staphylococcus simulans [17]) was 59%, the Activity [18] was 59% and the Activity (Staphylococcus hominis [19]) was 0%. It also gave an Activity [20] of 15%, an Activity [21] of 15% and an MIC (Staphylococcus aureus [22]) of 0.125 µg/mL. For the same compound, the MIC50 (Staphylococcus aureus [22]) was 0.125 µg/mL, the MIC90 (Staphylococcus aureus [22]) was 8 µg/mL and the Activity (Mammaliicoccus sciuri [23]) was 15%. The MIC (Staphylococcus simulans [24]) was 0.25 µg/mL, the MIC50 (Staphylococcus simulans [24]) was 0.25 µg/mL and the MIC90 (Staphylococcus simulans [24]) was 4 µg/mL. The Activity (Mammaliicoccus sciuri [25]) was 96%, the Activity (Staphylococcus aureus [26]) was 4% and the Activity [27] was 4%. For the same compound, the Activity (Staphylococcus hominis [28]) was 15%, the MBC50 [29] was 1 µg/mL and the MBC90 [29] was 4 µg/mL. For the same compound, the MBC [29] was 0.5 µg/mL, the Activity (Staphylococcus aureus [30]) was 0% and the MBC50 (Staphylococcus hominis [31]) was 1 µg/mL. The MBC90 (Staphylococcus hominis [31]) was 4 µg/mL, the MBC (Staphylococcus hominis [31]) was 0.5 µg/mL and the Activity (Staphylococcus simulans [32]) was 96%. The MIC (Mammaliicoccus sciuri [33]) was 0.25 µg/mL, the MIC50 (Mammaliicoccus sciuri [33]) was 0.25 µg/mL and the MIC90 (Mammaliicoccus sciuri [33]) was 4 µg/mL. It also gave an MIC (Staphylococcus hominis [34]) of 0.25 µg/mL, an MIC50 (Staphylococcus hominis [34]) of 0.25 µg/mL and an MIC90 (Staphylococcus hominis [34]) of 0.5 µg/mL. For the same compound, the Activity [35] was 26% and the Activity (Staphylococcus simulans [36]) was 15%.
For `CN(C)[C@@H]1C(O)=C(C(N)=O)C(=O)[C@@]2(O)C(O)=C3C(=O)c4c(O)cccc4[C@@](C)(O)[C@H]3C[C@@H]12` [TETRACYCLINE], the Activity (Staphylococcus hominis [1]) was 75%, the Activity (Mammaliicoccus sciuri [2]) was 12% and the MIC [3] was 0.5 µg/mL (≈ 1.13 µM). The MIC50 [3] was 0.5 µg/mL (≈ 1.13 µM), the MIC90 [3] was 32 µg/mL (≈ 72 µM) and the Activity (Staphylococcus simulans [4]) was 4%. For the same compound, the MBC50 [5] was 8 µg/mL (≈ 18 µM), the MBC90 [5] was 128 µg/mL (≈ 288 µM) and the MBC [5] was 1 µg/mL (≈ 2.25 µM). It also gave an MBC50 [6] of 4 µg/mL (≈ 9 µM), an MBC [6] of 0.5 µg/mL (≈ 1.13 µM) and an MIC (Staphylococcus simulans [7]) of 0.5 µg/mL (≈ 1.13 µM). For the same compound, the MIC50 (Staphylococcus simulans [7]) was 0.5 µg/mL (≈ 1.13 µM), the MIC90 (Staphylococcus simulans [7]) was 32 µg/mL (≈ 72 µM) and the Activity [8] was 75%. It also gave an Activity [9] of 69%, an MIC50 [10] of 1 µg/mL (≈ 2.25 µM) and an MIC90 [10] of 64 µg/mL (≈ 144 µM). For the same compound, the MBC50 (Mammaliicoccus sciuri [11]) was 8 µg/mL (≈ 18 µM), the MBC90 (Mammaliicoccus sciuri [11]) was 128 µg/mL (≈ 288 µM) and the MBC (Mammaliicoccus sciuri [11]) was 1 µg/mL (≈ 2.25 µM). The MIC [12] was 0.5 µg/mL (≈ 1.13 µM), the MIC50 [12] was 0.5 µg/mL (≈ 1.13 µM) and the MIC90 [12] was 32 µg/mL (≈ 72 µM). The Activity (Staphylococcus simulans [13]) was 7%, the Activity (Staphylococcus hominis [14]) was 18% and the Activity (Staphylococcus aureus [15]) was 11%. For the same compound, the Activity (Staphylococcus hominis [16]) was 69%, the Activity (Staphylococcus simulans [17]) was 75% and the Activity [18] was 75%. For the same compound, the Activity (Staphylococcus hominis [19]) was 19%, the Activity [20] was 7% and the Activity [21] was 7%. The MIC50 (Staphylococcus aureus [22]) was 4 µg/mL (≈ 9 µM), the MIC90 (Staphylococcus aureus [22]) was 8 µg/mL (≈ 18 µM) and the Activity (Mammaliicoccus sciuri [23]) was 7%. It also gave an MIC50 (Staphylococcus simulans [24]) of 1 µg/mL (≈ 2.25 µM), an MIC90 (Staphylococcus simulans [24]) of 64 µg/mL (≈ 144 µM) and an Activity (Mammaliicoccus sciuri [25]) of 69%. It also gave an Activity (Staphylococcus aureus [26]) of 19%, an Activity [27] of 12% and an Activity (Staphylococcus hominis [28]) of 7%. The MBC50 [29] was 8 µg/mL (≈ 18 µM), the MBC90 [29] was 128 µg/mL (≈ 288 µM) and the MBC [29] was 1 µg/mL (≈ 2.25 µM). For the same compound, the Activity (Staphylococcus aureus [30]) was 0%, the MBC50 (Staphylococcus hominis [31]) was 8 µg/mL (≈ 18 µM) and the MBC90 (Staphylococcus hominis [31]) was 128 µg/mL (≈ 288 µM). The MBC (Staphylococcus hominis [31]) was 1 µg/mL (≈ 2.25 µM), the Activity (Staphylococcus simulans [32]) was 69% and the MIC50 (Mammaliicoccus sciuri [33]) was 1 µg/mL (≈ 2.25 µM). For the same compound, the MIC90 (Mammaliicoccus sciuri [33]) was 64 µg/mL (≈ 144 µM), the MIC (Staphylococcus hominis [34]) was 0.5 µg/mL (≈ 1.13 µM) and the MIC50 (Staphylococcus hominis [34]) was 0.5 µg/mL (≈ 1.13 µM). The MIC90 (Staphylococcus hominis [34]) was 32 µg/mL (≈ 72 µM), the Activity [35] was 18% and the Activity (Staphylococcus simulans [36]) was 7%.
